Consider 2 compounds from article PMC4288442 (Biochemical and biophysical research communications, 2013).

Structures are written as SMILES. Non-standard residues stand in square brackets, D forms with d. Residues, ends and D or L forms follow the SMILES beside them. Nle = CCCC[C@H](N)C(=O)O

For orientation: IC50 means the concentration needed to halve the response being measured.

For this experiment, the target named is wild type (NL4-3) HIV-1 protease (Human immunodeficiency virus type 1 group M subtype B, UniProt P12497). Put plainly: FRET-based enzyme inhibition assay, wild type. Type of experiment: biochemical. The gist of the method: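 Commercial wild-type NL4-3 HIV-1 protease, supplied at 0.3 mg/ml, assayed by FRET with a fluorogenic HIV-1 substrate. Peptide test compounds carry a reduced (-CH2-NH-) bond in place of the labile peptide bond so the protease cannot cleave them. IC50 is the average of three independent experiments, with SD.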

In turn, `CC(C)C[C@H](NC(=O)[C@@H](NC(=O)[C@@H](N)CCCNC(=N)N)C(C)C)C(=O)O` [Compound 7b, Arg-Val-Leu] (H-Arg-Val-Leu-OH) displayed an IC50 greater than 1 µM.
Take `CCCC[C@H](NC(=O)[C@H](C)NC(=O)[C@H](CCC(=O)O)NC(=O)[C@@H](N)Cc1ccccc1)C(=O)O` [Compound 7a, Phe-Glu-Ala-Nle] (H-FEA[Nle]-OH): the 50% inhibitory concentration (IC50) is greater than 1 µM.
